Measurements published in ChEMBL document CHEMBL3525958 (Drug Metab Dispos, 2013).

Key:
BCRP [1] = experiment: in vitro; settings: human, Caco-2, with Ko134 11 uM
[2] = Activity at human P-glycoprotein expressed in pig LLC-PK1 cells at 5 uM after 90 mins by liquid scintillation counting; type: ADME, cell-based
[3] = Activity at human P-glycoprotein expressed in pig LLC-PK1 cells at 25 uM after 90 mins by liquid scintillation counting; type: ADME, cell-based
[4] = Activity at human P-glycoprotein expressed in pig LLC-PK1 cells at 50 uM after 90 mins by liquid scintillation counting; type: ADME, cell-based
[5] = Activity at human P-glycoprotein expressed in pig LLC-PK1 cells at 100 uM after 90 mins by liquid scintillation counting; type: ADME, cell-based
[6] = Activity at human P-glycoprotein expressed in pig LLC-PK1 cells assessed as rate of transport at 10 uM after 60 mins by liquid scintillation counting; type: ADME, cell-based; settings: llc-pk1, 1 h
Method in brief: (§1)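 Human P-gp-cDNA LLC-PK1 cells and vector-only (mock) cells were cultured on collagen-coated inserts for 7 days. […] Facilitated rate v = IA/(filter area × time), where IA is the net P-gp-dependent pmol transported.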

[7] = Activity at human P-glycoprotein expressed in pig LLC-PK1 cells assessed as rate of transport at 10 uM after 90 mins by liquid scintillation counting; type: ADME, cell-based
Method in brief: as §1

[8] = Activity at human P-glycoprotein expressed in pig LLC-PK1 cells assessed as rate of transport at 10 uM after 120 mins by liquid scintillation counting; type: ADME, cell-based; settings: llc-pk1, 2 h
Method in brief: as §1

[9] = Activity at human P-glycoprotein expressed in pig LLC-PK1 cells assessed as rate of transport at […] after 90 mins by liquid scintillation counting; type: ADME, cell-based
[10] = Activity at human P-glycoprotein expressed in pig LLC-PK1 cells assessed as rate of transport at 5 uM after 90 mins by liquid scintillation counting; type: ADME, cell-based
Method in brief: as §1

[11] = Activity at human P-glycoprotein expressed in pig LLC-PK1 cells assessed as rate of transport at 25 uM after 90 mins by liquid scintillation counting; type: ADME, cell-based
Method in brief: as §1

[12] = Activity at human P-glycoprotein expressed in pig LLC-PK1 cells assessed as rate of transport at 50 uM after 90 mins by liquid scintillation counting; type: ADME, cell-based
Method in brief: as §1

[13] = Activity at human P-glycoprotein expressed in pig LLC-PK1 cells assessed as rate of transport at 100 uM after 90 mins by liquid scintillation counting; type: ADME, cell-based
Method in brief: as §1

[14] = Activity at human P-glycoprotein expressed in pig LLC-PK1 cells at 10 uM after 60 mins by liquid scintillation counting; type: ADME, cell-based; settings: llc-pk1, 1 h
[15] = Activity at human P-glycoprotein expressed in pig LLC-PK1 cells at 10 uM after 90 mins by liquid scintillation counting; type: ADME, cell-based
[16] = Activity at human P-glycoprotein expressed in pig LLC-PK1 cells at 10 uM after 120 mins by liquid scintillation counting; type: ADME, cell-based; settings: llc-pk1, 2 h
[17] = Activity at human P-glycoprotein expressed in pig LLC-PK1 cells at […] after 90 mins by liquid scintillation counting; type: ADME, cell-based
BCRP [18] = experiment: Efflux ratio of apparent permeability from basolateral to apical side over apical to basolateral side in MDCK2 cells expressing human BCRP at 5 uM by liquid scintillation counting; type: ADME, cell-based, Canis lupus familiaris, MDCK-II; settings: dog
Method in brief: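 MDCKII cells, mock or carrying human BCRP cDNA, were cultured 4 days on transwell inserts, with 10 mM sodium butyrate added 24 h before assay. Cells were pre-incubated 10 min in modified Krebs-Henseleit buffer with 5 mM glucose at 37°C. […] Samples were scintillation counted, and efflux ratio = PcB-A/PcA-B.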

P-glycoprotein (human) = experiment: Efflux ratio of apparent permeability from basolateral to apical side over apical to basolateral side in pig LLC-PK1 cells expressing human P-glycoprotein at 5 uM by liquid scintillation counting; type: ADME, cell-based, Sus scrofa
BCRP [19] = experiment: Permeability in human Caco2 cells assessed as 11 uM BCRP inhibitor Ko134-mediated inhibition of digoxin at 5 uM by liquid scintillation counting; type: ADME, cell-based; settings: Caco-2, with Ko134 11 uM
Method in brief: (§2)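 Caco-2 monolayers (passages 17–40, 13–22 days post-seeding) were used. Bidirectional transport ran for 2 h at 37°C, shaken at 50 rpm, in HBSS/10 mM HEPES pH 7.4. […] Inhibitors were present in both chambers: ketoconazole or cyclosporin A (20 or 50 µM), Ko134 (1 or 11 µM), or probenecid with the 20 µM runs. Results are % inhibition of efflux ratio.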

P-gp [20] = experiment: Apparent permeability in human Caco2 cells assessed as 50 uM P-gp inhibitor cyclosporin A-mediated inhibition of digoxin efflux at 5 uM by liquid scintillation counting; type: ADME, cell-based; settings: Caco-2 cells, with cyclosporin A 50 uM
Method in brief: as §2

P-gp [21] = experiment: Apparent permeability in human Caco2 cells assessed as 50 uM P-gp inhibitor ketoconazole-mediated inhibition of digoxin efflux at 5 uM by liquid scintillation counting; type: ADME, cell-based; settings: Caco-2 cells, with ketoconazole 50 uM
Method in brief: as §2

[22] = Apparent permeability from apical to basolateral side of human Caco2 cells at 5 uM by liquid scintillation counting; settings: Caco-2
[23] = Apparent permeability from basolateral to apical side of human Caco2 cells at 5 uM by liquid scintillation counting; settings: Caco-2
[24] = Oral bioavailability in rat; type: ADME, organism-based; settings: in vivo
[25] = Oral bioavailability in dog; type: ADME, organism-based, Canis lupus familiaris; settings: in vivo
[26] = Oral bioavailability in human; type: ADME, organism-based; settings: in vivo
[27] = Ratio of drug level in brain to blood in po dosed rat; type: ADME, organism-based
[28] = Ratio of Cmax in milk to plasma in lactating rat; type: ADME; settings: female
[29] = Ratio of AUC in milk to plasma in lactating rat; type: ADME; settings: female, read-out: Ratio AUC

SMILES: O=C1CN(/N=C/c2ccc([N+](=O)[O-])o2)C(=O)N1 [NITROFURANTOIN]
- inhibition at 5 µM (BCRP [1]): 78%

SMILES: COc1ccc(-n2nc(C(N)=O)c3c2C(=O)N(c2ccc(N4CCCC[14C]4=O)cc2)CC3)cc1
- Intrinsic activity [2]: 64 pmol
- Intrinsic activity [3]: 548 pmol
- Intrinsic activity [4]: 1485 pmol
- Intrinsic activity [5]: 2772 pmol
- Drug transport [6]: 471 pmol/cm2/hr
- Drug transport [7]: 360 pmol/cm2/hr
- Drug transport [8]: 474 pmol/cm2/hr
- Drug transport [9]: 71 pmol/cm2/hr
- Drug transport [10]: 139 pmol/cm2/hr
- Drug transport [11]: 1179 pmol/cm2/hr
- Drug transport [12]: 3194 pmol/cm2/hr
- Drug transport [13]: 5962 pmol/cm2/hr
- Intrinsic activity [14]: 146 pmol
- Intrinsic activity [15]: 167 pmol
- Intrinsic activity [16]: 294 pmol
- Intrinsic activity [17]: 33 pmol

SMILES: COc1cc2nc(N3CCN(C(=O)c4ccco4)CC3)nc(N)c2cc1OC [PRAZOSIN]
- efflux ratio at 5 µM (BCRP [18]): 10

SMILES: C[C@H]1O[C@@H](O[C@H]2[C@@H](O)C[C@H](O[C@H]3[C@@H](O)C[C@H](O[C@H]4CC[C@@]5(C)[C@H](CC[C@@H]6[C@@H]5C[C@@H](O)[C@]5(C)[C@@H](C7=CC(=O)OC7)CC[C@]65O)C4)O[C@@H]3C)O[C@@H]2C)C[C@H](O)[C@@H]1O [DIGOXIN]
- efflux ratio at 5 µM (P-glycoprotein (human)): > 7
- inhibition at 5 µM (BCRP [19]): 50%
- inhibition at 5 µM (P-gp [20]): 98%
- inhibition at 5 µM (P-gp [21]): 100%
- Papp A→B at 5 µM [22]: 2.3 ×10⁻⁶ cm/s
- Papp B→A at 5 µM [23]: 20.5 ×10⁻⁶ cm/s

SMILES: COc1ccc(-n2nc(C(N)=O)c3c2C(=O)N(c2ccc(N4CCCCC4=O)cc2)CC3)cc1 [APIXABAN]
- bioavailability [24]: 30%
- bioavailability [25]: 70%
- bioavailability [26]: 50%
- Kp [27]: < 0.1
- Kp [28]: 8
- Kp [29]: 30
